Screening results (PubChem BioAssay)
IMP-1 inhibitor – IMP-1 metallo-beta-lactamase inhibitors, primary screen, biochemical, epi-absorbance readout, Pseudomonas aeruginosa enzyme. AID 1556, 2009. inhibition, % at 5.6 µM. purified IMP-1, nitrocefin hydrolysis, epi-absorbance fluorescence. actives 0.45% (n = 290,000);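 active = inhibition above the mean plus 3 SD of all compounds in the same screening run, cut at about 4.5% in these data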;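 note: 0% = IMP-1 with DMSO and 100% = DMSO wells lacking enzyme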
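Assay system: purified IMP-1; Quantity: IMP-1 0.2 nM before substrate addition; Medium: HEPES buffer pH 7.1 with ZnSO4 and Brij 35; Incubation: 15 min enzyme–compound preincubation, then 25 min nitrocefin reaction, 25 °C; Signal: fluorescence quenching readout, ex 480/em 530 nm; Controls: DMSO with and without IMP-1; Repeats: singlicate testing.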
MEKK2 WT-MEK5 – modulators of MEK5 binding to wildtype MEKK2, primary screen, biochemical, multiplex bead flow cytometry, Alexa488-MEK5; binding response (% of control), % at 10 µM; actives 1.1% (n = 290,000); Alexa488-MEK5 binding to MEKK2 WT; actives lie on both sides; Mitogen-activated protein kinase kinase kinase 2 (Homo sapiens), Q9Y2U5; in the data active = binding response below about 67% or above about 130%
MEKK3 PB1 HTS – modulators of MEKK3-MEK5 PB1 binding, primary screen, biochemical, wildtype MEKK3, multiplex bead flow cytometry, Alexa488-MEK5; bead-based flow cytometry, Alexa488-MEK5 binding to MEKK3; actives lie on both sides; 0 = blocked by unlabeled MEK5, 100 = vehicle; actives 1.4% (n = 290,000); binding response (% of control), % at 10 µM; AID 1529, 2009; Mitogen-activated protein kinase kinase kinase 3 (Homo sapiens), Q99759;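 active = binding response more than 3 SD above or below the average of its plate-row segment, actives on both sides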;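 note: Alexa488 bead fluorescence after subtracting the streptavidin-only scavenger bead signal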
Target sequence (Q99759 whole entry, looked up): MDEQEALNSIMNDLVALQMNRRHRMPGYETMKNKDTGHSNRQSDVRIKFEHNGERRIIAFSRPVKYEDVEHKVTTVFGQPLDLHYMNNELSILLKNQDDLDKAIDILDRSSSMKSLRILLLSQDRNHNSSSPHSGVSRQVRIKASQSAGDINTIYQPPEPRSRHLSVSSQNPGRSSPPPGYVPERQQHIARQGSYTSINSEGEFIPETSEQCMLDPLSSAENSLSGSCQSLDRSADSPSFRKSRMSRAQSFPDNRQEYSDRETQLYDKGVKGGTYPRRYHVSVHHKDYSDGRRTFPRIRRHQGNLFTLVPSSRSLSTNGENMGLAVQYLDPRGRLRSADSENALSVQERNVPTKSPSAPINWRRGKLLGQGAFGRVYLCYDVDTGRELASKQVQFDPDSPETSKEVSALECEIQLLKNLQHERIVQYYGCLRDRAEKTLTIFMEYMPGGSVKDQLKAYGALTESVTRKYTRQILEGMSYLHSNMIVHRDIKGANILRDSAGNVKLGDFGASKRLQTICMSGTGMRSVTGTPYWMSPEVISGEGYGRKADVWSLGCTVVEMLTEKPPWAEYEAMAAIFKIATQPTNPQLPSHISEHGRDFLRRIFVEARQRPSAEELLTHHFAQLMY
VIM-2 inhibitor – VIM-2 metallo-beta-lactamase inhibitors, primary screen, biochemical, epi-absorbance readout, Pseudomonas aeruginosa enzyme; inhibition, % at 5.6 µM; actives 0.89% (n = 290,000); purified VIM-2, nitrocefin hydrolysis, epi-absorbance fluorescence;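 active = inhibition above the mean of all tested compounds plus 3 SD, cutoff set per screening run, cut at about 7.5% in these data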;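 note: red hydrolysis product quenches plate fluorescence so inhibitors raise well fluorescence; 0% = enzyme with DMSO and 100% = DMSO without enzyme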
MEKK2 mut-MEK5 – MEK5 binding signal on mutant MEKK2 PB1, primary screen, biochemical, multiplex bead flow cytometry, Alexa488-MEK5. percent response, % at 10 µM. actives 0.35% (n = 290,000). AID 1530, 2009. Alexa488-MEK5 binding to MEKK2 mutant; in the data active = percent response above about 24%, passing the limit was not always enough
* = called active by the depositor; nt = no result given; [ ] = another dose, or the depositor's remark. This is a sample that favours compounds with a hit; in the whole collection about 3.4% have one here.

SMILES	IMP-1 inhibitor	MEKK2 WT-MEK5	MEKK3 PB1 HTS	VIM-2 inhibitor	MEKK2 mut-MEK5
COc1ccc(N=Cc2nc(-c3ccccc3)oc2OC(=O)c2ccccc2)cc1	0	92	94	-3	-5
N#CC1=C(S)N(c2ccccc2)C(c2ccc(-c3ccccc3Cl)o2)NC1=O (stereo not drawn)	12*	96	108	2	-1
CCCCc1ccc(NC(=O)CN2NS(=O)(=O)c3ccccc3C2=O)cc1	5.5*	97	96	0	-2
Cc1cc(NC(=O)CSc2nnc(-c3ccoc3C)n2N)no1	-4	100	101	-4	0
CN1CCC(OC(=O)c2ccccc2)CC1	0	100	103	-1	3
CSc1nc(NCCCO)c2c3c(sc2n1)CN(C)CC3	-1	96	98	9.4*	-4
COc1cc(OC)cc(-c2n[nH]c(=S)n2-c2ccc3c(c2)OCCO3)c1	-5	102	103	8.1*	0
c1ccc(-c2csc(N3CCOCC3)n2)cc1	-4	100	99	-5	-2
Cc1nc2ccccc2c2oc(C(=O)NCCN3CCCCC3C)cc12 (stereo not drawn)	-3	125	111	11*	15
CN(/N=C/c1ccncc1)C1=NS(=O)(=O)c2ccccc21	-3	96	97	9.9*	-5
CCOc1cc(CO)cc(Br)c1OCC(=O)Nc1ccccc1C	0	94	97	0	-2
CCN(CC)CCN(C(=O)/C=C/c1cccs1)c1nc2ccc(F)cc2s1	-4	121	96	-4	8
CCc1c(C)nc2ncnn2c1NCCc1ccc(OC)cc1	-4	108	103	8.9*	11
COc1ccc(N(CC(=O)Nc2ccc(C(N)=O)cc2)S(=O)(=O)c2ccc(C)c([N+](=O)[O-])c2)cc1	-2	-7.0*	102	-1	6
COc1cccc(N(CC(=O)NCCSCc2ccco2)S(=O)(=O)c2ccccc2)c1	5.0*	96	101	1	-5
N#Cc1c(C(F)(F)F)cc(-c2cccc(Cl)c2)[nH]c1=O	0	92	92	8.7*	-7
CC1C=CC(C)C(C(=O)O)C1C(=O)O (stereo not drawn)	23*	104	101	-2	-1
Cc1nnc2c(NC(C)C)nc3ccccc3n12	-3	106	99	9.0*	-1
O=C(O)c1ccc2c(c1)[C@@H]1C=CC[C@@H]1[C@H](c1ccccn1)N2	5.6*	84	92	-2	-6
Cc1cc(C(C)(C)C)ccc1OCCCCN1CCCC1	-2	105	102	-3	-1
COCCn1c(-c2ccc(Br)cc2)csc1=Nc1cccnc1	-2	74	73	-1	-11
CSc1ccc(CCNC(=O)c2cc(-c3ccccc3)c(N3CCOCC3)s2)cc1	-4	98	102	-4	3
CCC(=O)N1CCCn2c1nc1ccccc12	0	104	97	-1	2
CCOC(=O)c1c(CSC(=N)N)n(-c2ccc(Br)cc2)c2cc(Br)c(OC(C)=O)cc12	-4	143*	103	-2	17
CC(=O)N1c2ccc(C)cc2C(c2ccccc2)CC1C (stereo not drawn)	14*	108	104	1	2
SMILES	IMP-1 inhibitor	MEKK2 WT-MEK5	MEKK3 PB1 HTS	VIM-2 inhibitor	MEKK2 mut-MEK5
Cc1[nH]c(=O)[nH]c(=O)c1Sc1ccccc1[N+](=O)[O-]	-5	94	93	-4	-1
Cc1cc(C(=O)COc2cccnc2[N+](=O)[O-])c(C)n1-c1ccccc1	-1	90	90	-2	-3
O=C(OC1CCOC1=O)c1cccc(S(=O)(=O)Nc2cccc(Cl)c2)c1 (stereo not drawn)	-2	98	100	-1	-1
COc1ccc(S(=O)(=O)N2N=C(c3cccc(NS(C)(=O)=O)c3)CC2c2ccco2)cc1 (stereo not drawn)	-1	14*	100	-1	21
CCC(=O)NC(=S)NNC(=O)COc1ccc(Br)cc1	-2	90	95	-4	3
CC(C)CC1=C/C(=C/c2ccc(-c3ccccc3)o2)C(=O)O1	4.9*	91	93	-3	-3
COC(=O)c1ccc(CSc2nnc(-c3c[nH]c4ccccc34)n2-c2ccccc2)cc1	-3	123	103	-1	-2
CCOC(=O)COc1c(OC)cc(Cl)cc1C1Nc2ccccc2C(=O)N1c1ccc(F)cc1 (stereo not drawn)	-2	98	98	-2	1
CCN1CCCC1CNC(=O)CCNC(=O)c1cc(OC)c(OC)c(OC)c1 (stereo not drawn)	-4	97	96	0	-7
Cc1cccc(N2C(=O)c3cccc4c(N(C)CCO)ccc(c34)C2=O)c1	5.1*	nt	nt	4	nt
C/C(CC(=O)Nc1cccc(Cl)c1Cl)=N\NC(=O)C(=O)N1CCCC1	-2	99	98	-4	2
O=C1/C(=C/C=C/c2ccco2)SC(=S)N1c1ccc(O)cc1	1	62*[inhibitor]	87	0	-22
CCc1ccc(CNc2ccc3c(c2)ncn3C(C)(C)C)cc1	-5	111	99	-3	7
CCc1c(C)c2cc(Cl)c(O)c(CN(C)C)c2oc1=O	7.6*	107	101	-5	4
CCc1ccc(C(=O)NCc2cnn(C)c2)s1	-1	106	103	-3	3
OCCNCCNCc1ccc(-c2ccccc2)cc1	-2	110	100	9.3*	-11
CC(C)N1CCc2c(sc(NC(=O)CN3C(=O)c4ccccc4C3=O)c2C(N)=O)C1	-1	93	94	0	-8
CCOC(=O)Cn1nc(Cc2ccccc2)c2ccccc2c1=O	1	108	104	-1	9
CC1(C)CC(=O)C2=C(C1)NC1=C(C(=O)c3ccccc31)C2c1cccnc1 (stereo not drawn)	0	98	105	1	-1
O=C1OCC2=C1C(c1ccc3c(c1)OCO3)Sc1ccccc1N2 (stereo not drawn)	-1	98	98	2	1
CC1CCCCN1S(=O)(=O)c1ccc(C(=O)N(CCCN(C)C)c2nc3ccc(Br)cc3s2)cc1 (stereo not drawn)	1	258*	117	-1	76*
CCOC(=O)Cn1nc(-c2ccccc2)c2ccccc2c1=O	5.2*	101	101	1	1
CN(C)CCN1C(=O)NC(C)(c2ccc([N+](=O)[O-])cc2)C1=O (stereo not drawn)	1	85	98	-1	-11
